In ChEMBL document CHEMBL1148762, “Lysosome and HER3 (ErbB3) selective anticancer agent kahalalide F: semisynthetic modifications and antifungal lead-exploration studies” (J Med Chem, 2007):
≈ marks a conversion by molar mass, not a printed value. Calls of active or inactive are those of the source. The rule behind the calls is not given here.

Experiments:
Fusarium proliferatum [1] = assay: Antimicrobial activity against Fusarium proliferatum at 0.3 uM after 72 hrs by microtiter assay; format: functional
How it was run: (§1)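 96-well microdilution broth assay with conidia (3 × 10^5 conidia/mL, harvested from 7-day PDA cultures and filtered) against F. oxysporum, F. proliferatum and F. solani at 0.3, 3 and 30 µM. Plates were held at 24 ± 1 °C under a 12 h photoperiod. Growth was read at 620 nm at 24, 48 and 72 h and reported as percent inhibition from mean absorbance with standard error.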

Fusarium proliferatum [2] = assay: Antimicrobial activity against Fusarium proliferatum at 3 uM after 48 hrs by microtiter assay; format: functional; how it was run: as §1
Fusarium proliferatum [3] = assay: Antimicrobial activity against Fusarium proliferatum at 3 uM after 72 hrs by microtiter assay; format: functional; how it was run: as §1
Aspergillus fumigatus = assay: Antimicrobial activity against Aspergillus fumigatus ATCC 90906; format: functional, organism-based
Cryptococcus neoformans = assay: Antimicrobial activity against Cryptococcus neoformans ATCC 90113; format: functional, organism-based
Fusarium proliferatum [4] = assay: Antimicrobial activity against Fusarium proliferatum at 0.3 uM after 48 hrs by microtiter assay; format: functional; how it was run: as §1
Candida albicans = assay: Antimicrobial activity against Candida albicans ATCC 90028; format: functional, organism-based
[5] = test system: Mycobacterium intracellulare; assay: Antimicrobial activity against Mycobacterium intracellular ATCC 23068; format: functional, organism-based
[6] = test system: Mycobacterium tuberculosis; assay: Antibacterial activity against Mycobacterium tuberculosis H37Rv at 16 ug/mL by micro plate alamar blue assay; format: functional
How it was run: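 M. tuberculosis H37Rv ATCC 27294 grown in BACTEC 12B medium; microplate Alamar blue assay (MABA). Primary screen at a single concentration of 16 µg/mL, read as percent inhibition.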

[7] = test system: Mycobacterium tuberculosis; assay: Antibacterial activity against Mycobacterium tuberculosis H37Rv by micro plate alamar blue assay; format: functional
Fusarium oxysporum [8] = assay: Antimicrobial activity against Fusarium oxysporum at 0.3 uM after 48 hrs by microtiter assay; format: functional; how it was run: as §1
Fusarium oxysporum [9] = assay: Antimicrobial activity against Fusarium oxysporum at 0.3 uM after 72 hrs by microtiter assay; format: functional; how it was run: as §1
Fusarium solani [10] = assay: Antimicrobial activity against Fusarium solani at 0.3 uM after 48 hrs by microtiter assay; format: functional; how it was run: as §1
Fusarium solani [11] = assay: Antimicrobial activity against Fusarium solani at 0.3 uM after 72 hrs by microtiter assay; format: functional; how it was run: as §1
Fusarium oxysporum [12] = assay: Antimicrobial activity against Fusarium oxysporum at 3 uM after 48 hrs by microtiter assay; format: functional; how it was run: as §1
Fusarium oxysporum [13] = assay: Antimicrobial activity against Fusarium oxysporum at 3 uM after 72 hrs by microtiter assay; format: functional; how it was run: as §1
Fusarium solani [14] = assay: Antimicrobial activity against Fusarium solani at 3 uM after 48 hrs by microtiter assay; format: functional; how it was run: as §1
Fusarium solani [15] = assay: Antimicrobial activity against Fusarium solani at 3 uM after 72 hrs by microtiter assay; format: functional; how it was run: as §1
Fusarium oxysporum [16] = assay: Antimicrobial activity against Fusarium oxysporum at 30 uM after 48 hrs by microtiter assay; format: functional; how it was run: as §1
Fusarium oxysporum [17] = assay: Antimicrobial activity against Fusarium oxysporum at 30 uM after 72 hrs by microtiter assay; format: functional; how it was run: as §1
Fusarium solani [18] = assay: Antimicrobial activity against Fusarium solani at 30 uM after 48 hrs by microtiter assay; format: functional; how it was run: as §1
Fusarium solani [19] = assay: Antimicrobial activity against Fusarium solani at 30 uM after 72 hrs by microtiter assay; format: functional; how it was run: as §1
Fusarium proliferatum [20] = assay: Antimicrobial activity against Fusarium proliferatum at 30 uM after 48 hrs by microtiter assay; format: functional; how it was run: as §1
Fusarium proliferatum [21] = assay: Antimicrobial activity against Fusarium proliferatum at 30 uM after 72 hrs by microtiter assay; format: functional; how it was run: as §1
Fusarium proliferatum [22] = assay: Fungicidal activity against Fusarium proliferatum at 30 uM after 72 hrs by microtiter plate assay; format: functional, organism-based
How it was run: (§2)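 After 72 h of microtiter broth exposure at 30 µM, 20 µL from each well was plated onto compound-free potato dextrose agar and incubated 3 days at 28 °C. No regrowth was scored fungicidal; regrowth was scored fungistatic.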

Fusarium solani [23] = assay: Fungicidal activity against Fusarium solani at 30 uM after 72 hrs by microtiter assay; format: functional, organism-based; how it was run: as §2
Fusarium oxysporum [24] = assay: Fungistatic activity against Fusarium oxysporum at 30 uM after 72 hrs by microtiter plate assay; format: functional, organism-based
How it was run: (§3)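 Conidia come from 7-day potato dextrose agar cultures, filtered and set photometrically (625 nm) to 3 × 10^5 conidia/mL. They are exposed to compound at 30 µM in 96-well microdilution broth at 24 ± 1 °C under a 12 h photoperiod. After 72 h, 20 µL per well is subcultured on drug-free potato dextrose agar at 28 °C for 3 days. No regrowth is scored fungicidal; regrowth is scored fungistatic.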

Fusarium proliferatum [25] = assay: Fungistatic activity against Fusarium proliferatum at 30 uM after 72 hrs by microtiter plate assay; format: functional, organism-based; how it was run: as §3
Fusarium solani [26] = assay: Fungistatic activity against Fusarium solani at 30 uM after 72 hrs by microtiter plate assay; format: functional, organism-based; how it was run: as §3
Fusarium oxysporum [27] = assay: Fungicidal activity against Fusarium oxysporum at 30 uM after 72 hrs by microtiter plate assay; format: functional, organism-based; how it was run: as §2
Escherichia coli = assay: Antimicrobial activity against Escherichia coli; format: functional, organism-based
Staphylococcus aureus = assay: Antimicrobial activity against methicillin-resistant Staphylococcus aureus; format: functional, organism-based

SMILES	inhibition at 0.3 µM (Fusarium proliferatum [1]) [%]	inhibition at 3 µM (Fusarium proliferatum [2]) [%]	inhibition at 3 µM (Fusarium proliferatum [3]) [%]	IC50 (Aspergillus fumigatus) [µM]	IC50 (Cryptococcus neoformans) [µM]	inhibition at 0.3 µM (Fusarium proliferatum [4]) [%]	IC50 (Candida albicans) [µM]	inhibition at 0.3 µM (Fusarium oxysporum [8]) [%]	inhibition at 0.3 µM (Fusarium oxysporum [9]) [%]	inhibition at 0.3 µM (Fusarium solani [10]) [%]	inhibition at 0.3 µM (Fusarium solani [11]) [%]	inhibition at 3 µM (Fusarium oxysporum [12]) [%]	inhibition at 3 µM (Fusarium oxysporum [13]) [%]	inhibition at 3 µM (Fusarium solani [14]) [%]	inhibition at 3 µM (Fusarium solani [15]) [%]	inhibition at 30 µM (Fusarium oxysporum [16]) [%]	inhibition at 30 µM (Fusarium oxysporum [17]) [%]	inhibition at 30 µM (Fusarium solani [18]) [%]	inhibition at 30 µM (Fusarium solani [19]) [%]	Activity (Fusarium solani [23])	also measured
C/C=C1\NC(=O)[C@H](Cc2ccccc2)NC(=O)[C@@H](C(C)C)NC(=O)[C@@H]([C@@H](C)CC)NC(=O)[C@H](NC(=O)[C@H](NC(=O)[C@H](CCCN)NC(=O)[C@H]2CCCN2C(=O)[C@@H](NC(=O)[C@H](NC(=O)[C@H](NC(=O)[C@@H](NC(=O)CCCC(C)C)C(C)C)[C@H](C)OC(C)=O)C(C)C)C(C)C)[C@@H](C)CC)[C@@H](C)OC(=O)[C@H](C(C)C)NC1=O	0.3	0	0.3	3.38	1.89	0	3.28	0	0	0	0	0	0	0	0	78.5	74.4	80.9	96.7	Active	MFC (Aspergillus fumigatus): 10 µM (≈ 15.2 µg/mL); MIC (Aspergillus fumigatus): 10 µM (≈ 15.2 µg/mL); MFC (Cryptococcus neoformans): 5 µM (≈ 7.6 µg/mL); MIC (Cryptococcus neoformans): 5 µM (≈ 7.6 µg/mL); MFC (Candida albicans): 20 µM (≈ 30.4 µg/mL); MIC (Candida albicans): 10 µM (≈ 15.2 µg/mL); IC50 [5]: 14.3 µM; MBC [5]: > 20 µM; MIC [5]: > 20 µM; inhibition at 16 µg/mL [6]: 94%; MIC [7]: 15.4 µg/mL (≈ 10.1 µM); inhibition at 30 µM (Fusarium proliferatum [20]): 70.8%; inhibition at 30 µM (Fusarium proliferatum [21]): 34.7%; Activity (Fusarium proliferatum [22]): Active; Activity (Fusarium oxysporum [24]): Active
O=C1C2CC=CCC2C(=O)N1SC(Cl)(Cl)Cl (centres undefined) [CAPTAN]	3	12	0	–	–	6	–	0.2	0	0	0	7.6	0	5.1	0	99.5	98.1	90.7	47.9	–	inhibition at 30 µM (Fusarium proliferatum [20]): 100%; inhibition at 30 µM (Fusarium proliferatum [21]): 100%; Activity (Fusarium proliferatum [25]): Active; Activity (Fusarium solani [26]): Active; Activity (Fusarium oxysporum [24]): Active
C/C=C1\NC(=O)[C@H](Cc2ccccc2)NC(=O)[C@@H](C(C)C)NC(=O)[C@@H]([C@@H](C)CC)NC(=O)[C@H](NC(=O)[C@H](NC(=O)[C@H](CCCNCc2cccs2)NC(=O)[C@H]2CCCN2C(=O)[C@@H](NC(=O)[C@H](NC(=O)[C@H](NC(=O)[C@@H](NC(=O)CCCC(C)C)C(C)C)[C@H](C)O)C(C)C)C(C)C)[C@@H](C)CC)[C@@H](C)OC(=O)[C@H](C(C)C)NC1=O	–	–	–	–	–	–	–	–	–	–	–	–	–	–	–	–	–	–	–	Active	Activity (Fusarium proliferatum [25]): Active; Activity (Fusarium oxysporum [27]): Active
C/C=C1\NC(=O)[C@H](Cc2ccccc2)NC(=O)[C@@H](C(C)C)NC(=O)[C@@H]([C@@H](C)CC)NC(=O)[C@H](NC(=O)[C@H](NC(=O)[C@H](CCCNCc2ccncc2)NC(=O)[C@H]2CCCN2C(=O)[C@@H](NC(=O)[C@H](NC(=O)[C@H](NC(=O)[C@@H](NC(=O)CCCC(C)C)C(C)C)[C@H](C)O)C(C)C)C(C)C)[C@@H](C)CC)[C@@H](C)OC(=O)[C@H](C(C)C)NC1=O	–	–	–	–	–	–	–	–	–	–	–	–	–	–	–	–	–	–	–	Active	Activity (Fusarium proliferatum [22]): Active; Activity (Fusarium oxysporum [24]): Active
CC(C)CCC[C@H]1CC(=O)N[C@H](Cc2c[nH]c3ccccc23)C(=O)N2CCC[C@H]2C(=O)N[C@@H](CCCNC(=N)N)C(=O)O1 [KAHALALIDE D]	–	–	–	> 33.6	> 33.6	–	> 33.6	–	–	–	–	–	–	–	–	–	–	–	–	–	Activity (Escherichia coli): inactive; Activity (Staphylococcus aureus): inactive; IC50 [5]: > 33.6 µM; inhibition at 16 µg/mL [6]: 49%
C/C=C(\NC(=O)[C@H](Cc1ccccc1)NC(=O)[C@H](NC(=O)[C@H](NC(=O)[C@H](NC(=O)[C@H](NC(=O)[C@H](CCCN)NC(=O)[C@H]1CCCN1C(=O)[C@@H](NC(=O)[C@H](NC(=O)[C@H](NC(=O)[C@@H](NC(=O)CCCC(C)C)C(C)C)[C@H](C)O)C(C)C)C(C)C)[C@@H](C)CC)[C@@H](C)O)[C@@H](C)CC)C(C)C)C(=O)N[C@H](C(=O)O)C(C)C	–	–	–	–	–	–	–	–	–	–	–	–	–	–	–	–	–	–	–	–	Activity (Escherichia coli): inactive; Activity (Staphylococcus aureus): inactive
C[C@@H]1[C@H](O)[C@@H](C)/C=C/C=C/C=C/C=C/C=C/C=C/C=C/[C@H](O[C@@H]2O[C@H](C)[C@@H](O)[C@H](N)[C@@H]2O)C[C@@H]2O[C@](O)(C[C@@H](O)C[C@@H](O)[C@H](O)CC[C@@H](O)C[C@@H](O)CC(=O)O[C@H]1C)C[C@H](O)[C@H]2C(=O)O [AMPHOTERICIN B]	0	7.9	0	1.32	0.79	0	0.25	0	0	0	0.1	12.5	0	18.1	0	99.7	87.1	100	98.1	Active	MFC (Aspergillus fumigatus): 2.5 µM (≈ 2.31 µg/mL); MIC (Aspergillus fumigatus): 2.5 µM (≈ 2.31 µg/mL); MFC (Cryptococcus neoformans): 0.06 µM (≈ 0.0554 µg/mL); MIC (Cryptococcus neoformans): 0.016 µM (≈ 0.0148 µg/mL); MFC (Candida albicans): 1.25 µM (≈ 1.16 µg/mL); MIC (Candida albicans): 0.625 µM (≈ 0.578 µg/mL); inhibition at 30 µM (Fusarium proliferatum [20]): 99.8%; inhibition at 30 µM (Fusarium proliferatum [21]): 79%; Activity (Fusarium proliferatum [22]): Active; Activity (Fusarium oxysporum [27]): Active
C/C=C1\NC(=O)[C@H](Cc2ccccc2)NC(=O)[C@@H](C(C)C)NC(=O)[C@@H]([C@@H](C)CC)NC(=O)[C@H](NC(=O)[C@H](NC(=O)[C@H](CCCN)NC(=O)[C@H]2CCCN2C(=O)[C@@H](NC(=O)[C@H](NC(=O)[C@H](NC(=O)[C@@H](NC(=O)CCCC(C)C)C(C)C)C(C)=O)C(C)C)C(C)C)[C@@H](C)CC)[C@@H](C)OC(=O)[C@H](C(C)C)NC1=O	–	–	–	–	–	–	–	–	–	–	–	–	–	–	–	–	–	–	–	Active	Activity (Fusarium proliferatum [25]): Active; Activity (Fusarium oxysporum [27]): Active
